The source of these data is ChEMBL document CHEMBL3286319, “Hyafurones, hyapyrrolines, and hyapyrones: polyketides from Hyalangium minutum” (J Nat Prod, 2014).

The test system of one assay is Micrococcus luteus. In words: Antibacterial activity against Micrococcus luteus by serial dilution method. The assay is classed as functional.
The test system of a further assay is Staphylococcus aureus. Put plainly: Antibacterial activity against Staphylococcus aureus by serial dilution method. Format: functional.
For a further assay, the system named is Escherichia coli. In words: Antibacterial activity against Escherichia coli TolC by serial dilution method. The assay is classed as functional.
A further assay has as its system Nocardia. Put plainly: Antibacterial activity against Nocardia flava by serial dilution method. The assay is classed as functional.
Assay [1] relates to Chromobacterium violaceum. Put plainly: Antibacterial activity against Chromobacterium violaceum by serial dilution method. Format: functional.
For another assay, the system named is Pseudomonas aeruginosa. In words: Antibacterial activity against Pseudomonas aeruginosa by serial dilution method. Format: functional.
For another assay, the system named is Mycolicibacterium phlei. Put plainly: Antibacterial activity against Mycobacterium phlei by serial dilution method. The assay is classed as functional.
For the next assay, the system named is Mucor hiemalis. Put plainly: Antifungal activity against Mucor hiemalis by serial dilution method. The assay is classed as functional. Put shortly:
(§1)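 MIC by 1:1 serial dilution in 96-well microtiter plates. Yeasts and fungi were grown in MYC medium (1.0% glucose, 1.0% phytone peptone, 50 mM HEPES, pH 7.0).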

Assay [2] relates to Schizosaccharomyces pombe. In words: Antifungal activity against Schizosaccharomyces pombe by serial dilution method. The assay is classed as functional. An outline of the steps:
as §1

Another assay relates to Rhodotorula glutinis. Put plainly: Antifungal activity against Rhodotorula glutinis by serial dilution method. The assay is classed as functional. Put shortly: as §1
Another assay concerns Wickerhamomyces anomalus. Put plainly: Antifungal activity against Pichia anomala by serial dilution method. Format: functional. As to conditions: Hansenula anomala. An outline of the steps:
as §1

The test system of a further assay is Candida albicans. Put plainly: Antifungal activity against Candida albicans by serial dilution method. The assay is classed as functional. An outline of the steps:
as §1

For the next assay, the system named is HUVEC. In words: Cytotoxicity against HUVEC by MTT assay. The note with it: Homo sapiens. Format: cell-based.
The test system of assay [3] is Trypanosoma brucei rhodesiense. Put plainly: Antiparasitic activity against Trypanosoma brucei rhodesiense. Format: functional, organism-based.
A further assay has as its system Trypanosoma cruzi. Put plainly: Antiparasitic activity against Trypanosoma cruzi. The assay is classed as functional, organism-based.
A further assay deals with Leishmania donovani. In words: Antiparasitic activity against Leishmania donovani axenic amastigotes. Format: functional, organism-based.
A further assay has as its system Plasmodium falciparum. In words: Antiparasitic activity against Plasmodium falciparum K1. Format: functional, organism-based.
For a further assay, the system named is L929. In words: Cytotoxicity against mouse L929 cells by MTT assay. The assay is classed as cell-based.

Converted amounts (≈) assume the structure as drawn. The source made the active and inactive calls. The rule behind the calls is not given here.

Regarding `CC1=C(CC(O)CC(O)\C=C/C=C/C(C)=C/C=C/C(C)C(O)C(C)CCc2ccccc2)OC(C)(O)C1=O` (stereo not given), the MIC (against Micrococcus luteus; against Staphylococcus aureus; in the assay with Escherichia coli; against Nocardia; in assay [1]; in the assay with Pseudomonas aeruginosa) was greater than 67 µg/mL in each case. In addition, the MIC (in the assay with Mycolicibacterium phlei; in the assay with Mucor hiemalis; in [2]; against Rhodotorula glutinis; in the assay with Wickerhamomyces anomalus; in the assay on Candida albicans) was greater than 67 µg/mL each time. The same compound gave an IC50 in the assay on HUVEC of 2.67 µM. The result (in assay [3]; with Trypanosoma cruzi; with Leishmania donovani; in the assay on Plasmodium falciparum) was inactive.

Take `CC1=C(CC(O)CC(O)\C=C/C=C/C(C)=C/C=C/C(C)C(O)C(C)CCc2ccccc2)N(CCO)C(C)(O)C1=O` (stereo not given): the MIC (against Micrococcus luteus; against Staphylococcus aureus; in the assay on Escherichia coli; in the assay with Nocardia; in [1]; with Pseudomonas aeruginosa) was greater than 67 µg/mL throughout. Further, the MIC (against Mycolicibacterium phlei; against Mucor hiemalis; in [2]; against Rhodotorula glutinis; against Wickerhamomyces anomalus; in the assay on Candida albicans) was greater than 67 µg/mL in each case.

On to `CC1=C(O)C(C)O/C(=C/CC(O)\C=C/C=C/C(C)=C/C=C/C(C)C(O)C(C)CCc2ccccc2)C1=O` (stereo not given), for which the MIC (with Micrococcus luteus; in the assay on Staphylococcus aureus; in the assay on Escherichia coli; in the assay on Nocardia; in [1]; with Pseudomonas aeruginosa) was greater than 67 µg/mL in each case. Also, the MIC against Mycolicibacterium phlei is greater than 67 µg/mL; in the assay with Mucor hiemalis (read-out: MIC) it was no more than 67 µg/mL; in assay [2], greater than 67 µg/mL; in the assay on Rhodotorula glutinis it was greater than 67 µg/mL; against Wickerhamomyces anomalus, greater than 67 µg/mL; in the assay with Candida albicans it was greater than 67 µg/mL.

For the compound `CC1=C(CC(O)CC(O)/C=C/C=C/C(C)=C/C=C/C(C)C(O)C(C)CCc2ccccc2)OC(C)(O)C1=O` (stereo not given), the minimum inhibitory concentration (MIC) (in the assay on Micrococcus luteus; against Staphylococcus aureus; with Escherichia coli; against Nocardia; in [1]; against Pseudomonas aeruginosa) was greater than 67 µg/mL throughout. The MIC (in the assay with Mycolicibacterium phlei; against Mucor hiemalis; in assay [2]; with Rhodotorula glutinis; in the assay on Wickerhamomyces anomalus; with Candida albicans) was greater than 67 µg/mL each time.

For `CC1=C(/C=C/CC(O)\C=C/C=C/C(C)=C/C=C/C(C)C(O)C(C)CCc2ccccc2)OC(C)(O)C1=O` (stereo not given), the MIC in the assay on Micrococcus luteus was greater than 67 µg/mL; in the assay with Staphylococcus aureus, greater than 67 µg/mL; in the assay with Escherichia coli it was greater than 67 µg/mL; in the assay with Nocardia (read-out: MIC) it was 8.3 µg/mL (≈ 16.4 µM); in [1], greater than 67 µg/mL; against Pseudomonas aeruginosa, greater than 67 µg/mL. Also, the MIC (with Mycolicibacterium phlei; in the assay on Mucor hiemalis; in assay [2]; against Rhodotorula glutinis; against Wickerhamomyces anomalus; against Candida albicans) was greater than 67 µg/mL in each case.

Consider `CC1=C(CC(O)CC(O)\C=C/C=C/C(C)=C/C=C/C(C)C(O)C(C)CCc2ccccc2)[N+](C)(CCO)C(C)(O)C1=O` (stereo not given), for which the MIC (with Micrococcus luteus; against Staphylococcus aureus; against Escherichia coli; with Nocardia (read-out: MIC); in assay [1]; against Pseudomonas aeruginosa) was greater than 67 µg/mL in each case. In addition, the MIC (in the assay on Mycolicibacterium phlei; with Mucor hiemalis (read-out: MIC); in assay [2]; in the assay with Rhodotorula glutinis; in the assay on Wickerhamomyces anomalus; in the assay on Candida albicans) was greater than 67 µg/mL each time.

`CC(/C=C/CCCC/C=C/c1oc(=O)c(C)c(O)c1C)=C\C=C\C(C)C(O)C(C)CCc1ccccc1` (stereo not given): the MIC with Micrococcus luteus is greater than 67 µg/mL; in the assay with Staphylococcus aureus it was greater than 67 µg/mL; against Escherichia coli, greater than 67 µg/mL; with Nocardia (read-out: MIC), 16.6 µg/mL (≈ 32.9 µM); in assay [1], greater than 67 µg/mL; in the assay on Pseudomonas aeruginosa, greater than 67 µg/mL. Besides, the MIC against Mycolicibacterium phlei was greater than 67 µg/mL; with Mucor hiemalis (read-out: MIC), 33.3 µg/mL (≈ 66 µM); in [2], greater than 67 µg/mL; in the assay with Rhodotorula glutinis, greater than 67 µg/mL; with Wickerhamomyces anomalus, greater than 67 µg/mL; in the assay on Candida albicans, greater than 67 µg/mL. The same compound showed an IC50 in the assay with L929 of 22 µM.
